Source: PubChem BioAssay (several laboratories)
M1 agonist: M1 muscarinic receptor agonism | actives 3% (n = 64,000) | B-score at 10 µM | AID 626 | CHO-M1 cells, Fluo-4 calcium fluorescence, agonist mode; stronger effect = higher value;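 active means fluorescence rise, raw or as B-score row- and column-corrected plate score, outside the 99.7% band of its plate's samples, either direction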
RORA act: activates the human nuclear receptor RORA | CHO-K1 Gal4-RORA LBD luciferase reporter, luminescence; percent increase over mock-subtracted basal signal | P35398 | AID 560 | actives 1.5% (n = 65,000) | activation, % at 10 µM;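 active means activation above the mean of all tested compounds plus 3 SD, cut at about 49% in these data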
SF-1 act: activators of human nuclear receptor SF-1; CHO-K1 Gal4-SF-1 LBD luciferase reporter; % increase over DMSO SF-1-specific signal; activation, % at 10 µM; actives 1.9% (n = 65,000); Q13285;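 active means activation above the mean activation of all tested compounds plus 3 SD, cut at about 50% in these data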
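Test system: transient Gal4-SF-1 LBD reporter, CHO-K1; Amount: 4,000 CHO-K1 cells per well; Doses: 10 µM only; Timing: compound exposure 20 h at 37 °C; Signal: luciferase light emission; Read-out basis: percent activation relative to DMSO median and mock-transfected background; Control set: DMSO negative control and −SF1 background wells; Replicates: one test per compound.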
M1 antagonist: blocks the rat M1 muscarinic receptor response to acetylcholine; actives 3.4% (n = 64,000); CHO-M1 cells, Fluo-4 calcium, ACh EC80 antagonist mode; stronger effect = lower value; AID 628; B-score at 10 µM;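 active means calcium fluorescence response, raw or row-and-column corrected B-score, differing from the plate sample mean either way at a set confidence level, mostly lower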
Target sequence (P08482 whole entry, looked up): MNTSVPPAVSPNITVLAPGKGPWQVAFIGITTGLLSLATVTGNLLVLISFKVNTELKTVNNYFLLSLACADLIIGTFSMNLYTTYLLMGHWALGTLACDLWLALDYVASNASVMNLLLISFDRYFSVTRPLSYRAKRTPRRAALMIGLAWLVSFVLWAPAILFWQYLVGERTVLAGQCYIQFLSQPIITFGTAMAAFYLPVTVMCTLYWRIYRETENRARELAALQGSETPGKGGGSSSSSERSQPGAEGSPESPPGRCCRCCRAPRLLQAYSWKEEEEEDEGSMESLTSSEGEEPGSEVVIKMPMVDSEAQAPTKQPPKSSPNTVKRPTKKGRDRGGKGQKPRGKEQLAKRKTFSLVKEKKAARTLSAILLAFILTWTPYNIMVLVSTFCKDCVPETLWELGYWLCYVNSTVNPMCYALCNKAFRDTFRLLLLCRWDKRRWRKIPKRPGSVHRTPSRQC
D1 mod: allosteric modulators of human D1 dopamine receptor; P21728; HEK293 D1, CRE-luciferase, dopamine EC30 potentiation; actives deviate in either direction; B-score at 10 µM; actives 5.9% (n = 58,000);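 active means luminescence count or its row- and column-corrected plate score outside the 99.7% band of the plate's sample wells, on either side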
mHtt clearance: compounds clearing mutant huntingtin protein | AID 853 | HeLa Exon1htt(103Q)mCFP, aggregate imaging; zero = plate's median compound well | inhibition, % at 1.5 µM | actives 0.42% (n = 47,000);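 active means inhibition of aggregate fluorescence above about 70%, also judged a hit by eye on the cell image, limit read from the data, passing the limit was not always enough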;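 further: cells exposed to compound for three days before fixation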
Numbers stand for hits; n = inactive; u = inconclusive; x = not tested or not shown. Compounds with a hit are over-represented: about 11% of the library has one in this group of screens.

SMILES	M1 agonist	RORA act	SF-1 act	M1 antagonist	D1 mod	mHtt clearance
Cn1c(SCC(=O)NCc2ccc3c(c2)OCO3)nnc1-c1cccs1	n	n	n	n	n	x
CS(=O)(=O)N(CC(=O)NC1CCCC1)c1ccc2c(c1)OCCO2	n	n	n	n	n	n
Cc1cc(C)cc(Nc2ncc3c(n2)CCCC3=O)c1	n	n	n	n	-5.01	n
CCOC(=O)C1CCCN(Cc2nc(N)nc(Nc3ccc(Cl)cc3)n2)C1 (configuration not stated)	n	n	n	n	n	n
CCOC(=O)C1CCN(c2cc(=O)n(Cc3ccc(F)cc3)c(=O)[nH]2)CC1	n	n	n	n	n	x
O=C(CSc1nnc(-c2ccccc2)n1Cc1ccco1)Nc1ccc(S(=O)(=O)N2CCCC2)cc1	x	x	x	x	x	83.8
c1ccc(Cc2cc(-c3ccccc3)on2)cc1	x	x	x	x	x	n
O=C(CSc1ncn(-c2ccccc2)n1)c1cccs1	n	48.7	n	n	n	n
O=C(C1CC(c2ccc(F)cc2)=NO1)N1CCc2ccccc2C1 (configuration not stated)	n	n	n	n	n	x
N#Cc1nc(-c2ccccc2F)oc1NCCc1ccccc1	x	x	x	x	x	n
CCCc1nc2oc3c(OC)ncnc3c2c2c1COC(C)(C)C2	x	x	x	x	x	n
O=C(Cn1nnc(-c2ccccc2Cl)n1)N1CCN(S(=O)(=O)c2ccc(Cl)cc2)CC1	n	n	n	n	n	76.3
O=C(N/C(=C/c1ccc(Br)cc1)c1nc2ccccc2[nH]1)c1ccco1	x	x	x	x	x	80.0
CN(C)S(=O)(=O)c1ccc2nc(NC(=O)c3cccnc3)sc2c1	n	n	62.1	n	n	n
O=C(NCc1ccccn1)c1cc(-n2cnnc2)ccc1Cl	n	n	n	n	n	n
CCOC(=O)CNC(=O)c1sc(NC(=O)c2ccccc2F)nc1C	n	n	53	n	n	n
CCCCN(C)C(=O)CS(=O)(=O)Cc1nc(-c2cccc(OC)c2)oc1C	n	n	n	n	n	n
Cc1cccc(OCCSc2cc(C)nc(N)n2)c1	n	n	n	n	n	x
CC(C)CCn1c(N2CCOCC2)nc2c1c(=O)n(CC(N)=O)c(=O)n2C	n	n	n	n	n	n
CCOC(=O)c1cnc(Nc2nc3ccccc3o2)nc1CSc1nnc(C)s1	n	58.3	n	n	n	n
Cc1nc2oc3c(NCc4ccccc4)ncnc3c2c2c1COC(C)(C)C2	n	n	n	n	8.47	x
Cc1nc(-c2ccccc2)nc2[nH]c(=O)n(-c3ccccc3)c(=O)c12	n	60	n	n	n	n
CCCCC(=O)Nc1ccc(C(=O)N2CCCC(C(=O)OCC)C2)cc1 (configuration not stated)	n	n	n	n	n	n
Cc1nc(N)sc1-c1csc(Nc2ccccc2)n1	n	49.9	89.8	n	x	n
COC(=O)c1ccc(C(C(=O)NCc2ccccc2)N(Cc2ccco2)C(=O)c2cnccn2)cc1 (configuration not stated)	n	n	n	n	n	x
SMILES	M1 agonist	RORA act	SF-1 act	M1 antagonist	D1 mod	mHtt clearance
CCc1nc(N)c(C#N)c(-c2ccc(O)c(OC)c2)c1C	n	n	n	n	x	n
COCCNC(=O)CCCCCNS(=O)(=O)c1ccc(C)cc1	n	n	n	n	n	n
O=c1c2ccccc2sc2nc(C3CCCCC3)n(Cc3ccco3)c(=O)c12	n	n	n	n	n	x
COc1ccc(CCNc2cc(=O)[nH]c(N)n2)cc1	n	n	n	n	n	n
CC1(C)OC(=O)C(=CNC(CCC(N)=O)C(=O)O)C(=O)O1 (configuration not stated)	n	n	n	1.26	n	n
Cn1c(SCc2ccccn2)nnc1-c1cnccn1	n	n	n	n	x	x
O=C(CSc1ccccn1)c1ccc2c(c1)OCO2	n	n	61.2	n	n	n
Cc1cccc(Nc2ncc3c(n2)CC(C)CC3=O)c1 (configuration not stated)	n	71.6	71.8	n	n	n
O=C(Nc1nc2c(Cl)cccc2s1)c1ccc(Br)o1	n	n	n	n	n	n
CC1C(O)=C(c2nc3ccccc3[nH]2)C(=N)N1c1ccccc1 (configuration not stated)	n	n	54	n	n	x
Cc1cc(N/C=C2\CCCCC2=O)no1	n	n	n	n	n	x
CNC(=O)c1c(C)nc(SCC(=O)NCc2ccc(OC)cc2)c(C#N)c1-c1ccco1	n	n	n	n	-2.86	x
COc1ccccc1NC(=O)Nc1nnc(C(C)C)s1	n	n	52.9	n	x	x
CCN(CC)S(=O)(=O)c1ccc(NC(=O)CN(c2cccc(C)c2)S(C)(=O)=O)cc1	x	x	x	x	x	n
Cc1cc(N2C(=O)C3C4C=CC(C4)C3C2=O)ccc1Br (configuration not stated)	n	n	n	n	n	n
COCCOC(=O)c1[nH]c2c(c1C)C(=O)CC(c1cc(OC)ccc1OC)C2 (configuration not stated)	n	75.1	n	n	n	x
O=C(Nc1ccc2nc(-c3ccco3)[nH]c2c1)c1ccco1	n	n	n	n	n	n
Cc1nnc(SCC(N)=O)n1CCc1ccccc1	x	x	x	x	x	71.4
CCOc1cc(NC(=O)c2ccco2)c(OCC)cc1NC(=O)CCc1ccccc1OC	n	n	n	n	x	x
CC(=O)Nc1ccc(C(=O)OCCC(C)C)cc1	n	51	n	n	n	n
CCCc1cc(=O)n2[nH]c(-c3ccccc3)cc2n1	n	52	68	n	n	u
CC1(C)Nc2ccccc2N(CCC(=O)N2CCOCC2)C1=O	n	n	n	n	n	n
Cc1cnn(C(=S)NCCc2ccccc2)c1	n	n	52.7	n	n	x
O=C(CCn1c(=O)sc2ccccc21)Nc1nccs1	n	53.1	n	n	n	x
CCOC(=O)c1sc(NC(=O)c2ccc3ncsc3c2)nc1C	n	n	76	n	x	x
SMILES	M1 agonist	RORA act	SF-1 act	M1 antagonist	D1 mod	mHtt clearance
O=C(Oc1ccc(OC(=O)c2ccncc2)cc1)c1ccncc1	n	n	n	n	n	x
CCOC(=O)CSc1nc2cc3c(cc2cc1C#N)OCO3	n	n	65.6	n	n	x
CCN(CC)CC(=O)Nc1cc(C)c2c(=O)oc3ccccc3c2n1	n	n	n	n	n	x
CC(=O)N(C)c1ccc(NC(=O)c2ccco2)cc1	n	n	49.9	n	n	n
Cc1cccc2cc(CN(Cc3nnnn3Cc3ccco3)C3CCCC3)c3nnnn3c12	n	n	n	2.41	n	n
CC(=O)Nc1nc(C)nc(C)c1C(C)=O	n	n	n	n	x	n
Cc1ccc(CN(Cc2cc3cccc(C)c3[nH]c2=O)C(=O)N(C)C)cc1	n	n	n	n	n	x
COC(=O)c1cccc(NC(=O)c2ccc(S(=O)(=O)N3CCN(C)CC3)cc2)c1	n	n	n	n	n	n
CCC(=O)N/C(=N\OCc1ccc(F)cc1)c1nonc1NC(=O)CC	x	x	x	x	x	n
COc1ccccc1Oc1ccc2c(c1)C(=O)N(c1ccc(O)cc1)C2=O	n	n	n	n	n	x
